Test results published in ChEMBL document CHEMBL5370587, “Fungal Anthraquinone Photoantimicrobials Challenge the Dogma of Cationic Photosensitizers” (J Nat Prod, 2023).
Values belong to the compound of their own block, whether it stands above or below them.

What was measured:
Candida albicans [1] = test: Antifungal activity against Candida albicans 501670 assessed as reduction in microbial growth preincubated for 60 mins under dark condition and measured after 20 to 24 hrs at room temperature by RPMI-1640 based dilution assay
Escherichia coli [2] = test: Antibacterial activity against Escherichia coli DSM1103 assessed as reduction in microbial growth preincubated for 60 mins under dark condition and measured after 20 to 24 hrs at room temperature by muller hinton broth based dilution assay; format: functional; conditions: time 20-24 hrs
Method in brief: (§1)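 Bacteria grown overnight at 37 °C for 15−18 h in the dark, then set to 0.5 McFarland (read at 600 nm) and diluted 1:50 in Müller-Hinton broth to (2–8) × 10⁵ CFU/mL. Dark plate held at room temperature, then incubated at 37 °C. After 20−24 h, turbidity was read against the untreated growth control, with blanks subtracted. Compounds tested at ≥10 concentrations in biological triplicate.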

A549 [3] = test: Phototoxicity against human A549 cells assessed as reduction in cell growth preincubated with compound for 24 hrs under dark condition and measured after 48 hrs by SRB assay; format: functional, cell-based; conditions: A549, light or radiation study
Method in brief: (§2)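 Dark control plate processed the same way: cells (A549 2000, AGS 2500, T24 1500 per well) in Opti-MEM with 2.4% FCS, dosed at 25.0−0.3 μM 24 h after seeding. Medium renewed after 24 h, then 48 h further at 37 °C, 5% CO2 without light. SRB read-out at 540 nm after TCA fixation. EC50 with 95% CI from variable-slope fit.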

Candida albicans [4] = test: Antifungal activity against Candida albicans 501670 assessed as reduction in microbial growth preincubated for 60 mins under dark condition followed by 478 nm light irradiation and measured after 20 to 24 hrs by RPMI-1640 based dilution assay; conditions: Candida albicans, 501670, light or radiation study
Candida albicans [5] = test: Antifungal activity against Candida albicans 501670 assessed as reduction in microbial growth preincubated for 60 mins under dark condition followed by 530 nm light irradiation and measured after 20 to 24 hrs by RPMI-1640 based dilution assay; conditions: Candida albicans, 501670, light or radiation study
T-24 [6] = test: Phototoxicity against human T24 cells assessed as reduction in cell growth preincubated with compound for 24 hrs followed by blue light irradiation at 468 nm for 7 mins 30 sec and measured after 48 hrs by SRB assay; format: functional, cell-based; conditions: T-24, light or radiation study
Method in brief: (§3)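 Cells (A549 2000, AGS 2500, T24 1500 per well) seeded in Opti-MEM with 2.4% FCS. After 24 h, treated with 25.0−0.3 μM (six levels). After another 24 h, medium was replaced and cells got blue light (468±27 nm, 9.3 J/cm²). Held 48 h at 37 °C, 5% CO2, then TCA-fixed and SRB-stained, read at 540 nm. EC50 from variable-slope fit with 95% CI.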

AGS [7] = test: Photo index, ratio of EC50 for human AGS cells killed in the absence of light to EC50 for human AGS cells killed after irradiation; format: functional
Method in brief: (§4)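 SRB assay: cells seeded in Opti-MEM with 2.4% FCS, treated 24 h later with 0.3–25.0 μM, medium replaced after 24 h. Duplicate plates were irradiated with blue light (468 nm, 9.3 J/cm²) or green light (519 nm, 30.0 J/cm²), or kept dark, then held 48 h at 37 °C, 5% CO₂. EC50 from Hill fit; photoindex = EC50 dark / EC50 irradiated.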

Escherichia coli [8] = test: Antibacterial activity against Escherichia coli DSM1103 assessed as reduction in microbial growth preincubated for 60 mins under dark condition followed by 478 nm light irradiation and measured after 20 to 24 hrs by muller hinton broth based dilution assay; format: functional; conditions: DSM1103, light or radiation study, time 21-25 hrs
Method in brief: (§5)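 PhotoMIC (modified EUCAST broth microdilution): 0.5 McFarland suspensions diluted 1:50 in Mueller-Hinton broth (bacteria, 2–8 × 10⁵ CFU/mL) or 1:10 in double-strength RPMI-1640 (yeast, 0.5–2.5 × 10⁵ CFU/mL); ≥10 concentrations, biological triplicates; 60 min dark preincubation, then 30 J/cm² irradiation or dark duplicate plate; 37 °C, 20–24 h; turbidity versus growth control, blanks subtracted.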

AGS [9] = test: Phototoxicity against human AGS cells assessed as reduction in cell growth preincubated with compound for 24 hrs under dark condition and measured after 48 hrs by SRB assay; format: functional, cell-based; conditions: light or radiation study
Method in brief: as §2

Escherichia coli [10] = test: Antibacterial activity against Escherichia coli DSM1103 assessed as reduction in microbial growth preincubated for 60 mins under dark condition followed by 428 nm light irradiation and measured after 20 to 24 hrs by muller hinton broth based dilution assay; format: functional; conditions: DSM1103, light or radiation study, time 21-25 hrs
Method in brief: as §5

AGS [11] = test: Phototoxicity against human AGS cells assessed as reduction in cell growth preincubated with compound for 24 hrs followed by blue light irradiation at 468 nm for 7 mins 30 sec and measured after 48 hrs by SRB assay; format: functional, cell-based; conditions: light or radiation study
Method in brief: as §3

A549 [12] = test: Photo index, ratio of EC50 for human A549 cells killed in the absence of light to EC50 for human A549 cells killed after irradiation; format: functional
Method in brief: as §4

Staphylococcus aureus [13] = test: Antibacterial activity against Staphylococcus aureus DSM1104 assessed as reduction in microbial growth preincubated for 60 mins under dark condition followed by 478 nm light irradiation and measured after 20 to 24 hrs by muller hinton broth based dilution assay; format: functional; conditions: DSM1104, light or radiation study, time 21-25 hrs
Method in brief: as §5

T-24 [14] = test: Phototoxicity against human T24 cells assessed as reduction in cell growth preincubated with compound for 24 hrs under dark condition and measured after 48 hrs by SRB assay; format: functional, cell-based; conditions: T-24, light or radiation study
Method in brief: as §2

Staphylococcus aureus [15] = test: Antibacterial activity against Staphylococcus aureus DSM1104 assessed as reduction in microbial growth preincubated for 60 mins under dark condition followed by 428 nm light irradiation and measured after 20 to 24 hrs by muller hinton broth based dilution assay; format: functional; conditions: DSM1104, light or radiation study, time 21-25 hrs
Method in brief: as §5

Candida albicans [16] = test: Antifungal activity against Candida albicans 501670 assessed as reduction in microbial growth preincubated for 60 mins under dark condition followed by 428 nm light irradiation and measured after 20 to 24 hrs by RPMI-1640 based dilution assay; conditions: Candida albicans, 501670, light or radiation study
Staphylococcus aureus [17] = test: Antibacterial activity against Staphylococcus aureus DSM1104 assessed as reduction in microbial growth preincubated for 60 mins under dark condition and measured after 20 to 24 hrs at room temperature by muller hinton broth based dilution assay; format: functional; conditions: time 20-24 hrs
Method in brief: as §1

Escherichia coli [18] = test: Antibacterial activity against Escherichia coli DSM1103 assessed as reduction in microbial growth preincubated for 60 mins under dark condition followed by 530 nm light irradiation and measured after 20 to 24 hrs by muller hinton broth based dilution assay; format: functional; conditions: DSM1103, light or radiation study, time 21-25 hrs
Method in brief: as §5

T-24 [19] = test: Photo index, ratio of EC50 for human T24 cells killed in the absence of light to EC50 for human T24 cells killed after irradiation; format: functional
Method in brief: as §4

Staphylococcus aureus [20] = test: Antibacterial activity against Staphylococcus aureus DSM1104 assessed as reduction in microbial growth preincubated for 60 mins under dark condition followed by 530 nm light irradiation and measured after 20 to 24 hrs by muller hinton broth based dilution assay; format: functional; conditions: DSM1104, light or radiation study, time 21-25 hrs
Method in brief: as §5

A549 [21] = test: Phototoxicity against human A549 cells assessed as reduction in cell growth preincubated with compound for 24 hrs followed by blue light irradiation at 468 nm for 7 mins 30 sec and measured after 48 hrs by SRB assay; format: functional, cell-based; conditions: A549, light or radiation study
Method in brief: as §3

- MIC (Candida albicans [1]): 0.22 µM
SMILES: C[C@@H]1[C@H](O)[C@@H](C)/C=C/C=C/C=C/C=C/C=C/C=C/C=C/[C@H](O[C@@H]2O[C@H](C)[C@@H](O)[C@H](N)[C@@H]2O)C[C@@H]2O[C@](O)(C[C@@H](O)C[C@@H](O)[C@H](O)CC[C@@H](O)C[C@@H](O)CC(=O)O[C@H]1C)C[C@H](O)[C@H]2C(=O)O [AMPHOTERICIN B]

- MIC (Escherichia coli [2]): 6.1 µM
SMILES: O=C(N[C@H](CO)[C@H](O)c1ccc([N+](=O)[O-])cc1)C(Cl)Cl [CHLORAMPHENICOL]

SMILES: Cc1cc(O)c2c(c1)C(=O)c1cc(O)cc(O)c1C2=O [EMODIN]
- EC50 (A549 [3]): 19000 nM
- MIC (Candida albicans [4]): 2.78 µM
- MIC (Candida albicans [5]): 46 µM
- MIC (Escherichia coli [2]): > 92 µM
- EC50 (T-24 [6]): 1700 nM
- Ratio EC50 (AGS [7]): >16
- MIC (Escherichia coli [8]): > 92 µM
- EC50 (AGS [9]): > 25000 nM
- MIC (Escherichia coli [10]): 11.1 µM
- EC50 (AGS [11]): 1500 nM
- Ratio EC50 (A549 [12]): 7
- MIC (Staphylococcus aureus [13]): 1.85 µM
- EC50 (T-24 [14]): > 25000 nM
- MIC (Staphylococcus aureus [15]): 1.85 µM
- MIC (Candida albicans [16]): 0.37 µM
- MIC (Staphylococcus aureus [17]): > 92 µM
- MIC (Escherichia coli [18]): > 92 µM
- Ratio EC50 (T-24 [19]): >15
- MIC (Candida albicans [1]): > 92 µM
- MIC (Staphylococcus aureus [20]): 11.1 µM
- EC50 (A549 [21]): 2900 nM

- MIC (Staphylococcus aureus [17]): 1.4 µM
SMILES: CC[C@H]1OC(=O)[C@H](C)[C@@H](O[C@H]2C[C@@](C)(OC)[C@@H](O)[C@H](C)O2)[C@H](C)[C@@H](O[C@@H]2O[C@H](C)C[C@H](N(C)C)[C@H]2O)[C@](C)(O)C[C@@H](C)C(=O)[C@H](C)[C@@H](O)[C@]1(C)O [ERYTHROMYCIN]
